Test results reported in ChEMBL document CHEMBL1133754, “Synthesis and antiviral evaluation of halogenated beta-D- and -L-erythrofuranosylbenzimidazoles” (J Med Chem, 2000).

Columns and labels:
[1] = Compound was tested for antiviral activity against Towne strain of HCMV in a yield reduction assay using HFF cells; type: functional; conditions: Homo sapiens
In short: (§1)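 HCMV Towne yield reduction in HFF cells, MOI 0.5; progeny titred by end-point dilution and plaque enumeration; IC50 from linear regression of percent inhibition against log drug concentration.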

HFF [2] = assay: Compound was tested for antiviral activity against Towne strain of HCMV in a plaque reduction assay using HFF cells; type: functional, cell-based; conditions: Homo sapiens
HFF [3] = assay: Compound was tested for antiviral activity against AD169 strain of HCMV in a plaque reduction assay using HFF cells; type: functional, cell-based; conditions: Homo sapiens
Human betaherpesvirus 5 [4] = assay: Compound was tested for antiviral activity against HCMV in DNA hybridization assay; type: functional, organism-based
In short: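 HCMV replication measured by DNA hybridization; IC50 from linear regression of percent inhibition against log drug concentration.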

Human alphaherpesvirus 1 = assay: Compound was tested for antiviral activity against HSV-1 assayed by ELISA in quadruplicate wells; type: functional, organism-based
In short: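 HSV-1 replication measured by ELISA in quadruplicate wells; IC50 from linear regression of percent inhibition against log drug concentration.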

HFF [5] = assay: Compound was tested for visual cytotoxicity on HFF cells unaffected by HCMV at the time of plaque enumeration; type: functional, cell-based; conditions: Homo sapiens
In short: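 Stationary HFF cells not affected by virus in plaque assay plates inspected microscopically for cytotoxicity at time of plaque enumeration; IC50 by regression of percent inhibition vs log concentration.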

Human betaherpesvirus 5 [6] = assay: Compound was tested for antiviral activity against HCMV in viral cytopathic effect (CPE) assay; type: functional, organism-based
In short: (§2)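 HCMV viral cytopathic effect scored microscopically as visible virus effects on cells; IC50 derived by linear regression of percent inhibition vs log drug concentration.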

[7] = (§3) Compound was tested for inhibition of KB cell growth in quadruplicate assay; type: functional, cell-based; conditions: Homo sapiens
In short: (§4)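 KB cell proliferation over two control population doublings; crystal violet staining with spectrophotometric quantification of eluted dye; quadruplicate assays; IC50 by linear regression of percent inhibition vs log concentration.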

HFF [8] = assay: Compound was tested for antiviral activity against wild-type Towne virus of HCMV in plaque reduction assay using HFF cells; type: functional, cell-based; conditions: Homo sapiens
HFF [9] = assay: Compound was tested for antiviral activity against wild-type Towne virus of HCMV in yield reduction assay using HFF cells; type: functional, cell-based; conditions: Homo sapiens; in short: as §1
HFF [10] = assay: Compound was tested for antiviral activity against C-4 Towne virus of HCMV in yield reduction assay using HFF cells; type: functional, cell-based; conditions: Homo sapiens
HFF [11] = assay: Compound was tested for antiviral activity against 2916 strain of HCMV in plaque reduction assay using HFF cells; type: functional, cell-based; conditions: Homo sapiens
KB = assay: as §3; type: functional, cell-based; conditions: Homo sapiens; in short: as §4
HFF [12] = assay: Compound was tested for antiviral activity against wild-type AD169 virus of HCMV in plaque reduction assay using HFF cells; type: functional, cell-based; conditions: Homo sapiens
HFF [13] = assay: Compound was tested for antiviral activity against C-4 Towne virus of HCMV in plaque reduction assay using HFF cells; type: functional, cell-based; conditions: Homo sapiens
[14] = Compound was tested for inhibition of MOLT 4 cells.; type: functional, cell-based, Homo sapiens
In short: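 Cytotoxicity in MOLT 4 cells (human T-cell lymphocytic leukemia line). IC50 from linear regression of percent inhibition against log drug concentration; >100 µM means IC50 was not reached at the highest concentration tested.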

Human betaherpesvirus 5 [15] = assay: Compound was tested for antiviral activity against HCMV in viral cytopathic effect(CPE) assay; type: functional, organism-based; in short: as §2
HFF [16] = assay: (§5) Compound was tested for antiviral activity against C-4 Towne strain of HCMV in yield reduction assay using HFF cells; type: functional; conditions: Homo sapiens
HFF [17] = assay: (§6) Compound was tested for antiviral activity against wild-type Towne strain of HCMV in yield reduction assay using HFF cells; type: functional; conditions: Homo sapiens; in short: as §1
HFF [18] = assay: Compound was tested for antiviral activity against 2916 type AD169 virus of HCMV in plaque reduction assay using HFF cells; type: functional, cell-based; conditions: Homo sapiens
HFF [19] = assay: (§7) Compound was tested for antiviral activity against wild-type AD169 strain of HCMV in yield reduction assay using HFF cells; type: functional, cell-based; conditions: Homo sapiens
HFF [20] = assay: (§8) Compound was tested for antiviral activity against 2916 AD169 strain of HCMV in yield reduction assay using HFF cells; type: functional, cell-based; conditions: Homo sapiens
HFF [21] = assay: Compound was tested for antiviral activity against AD169 strain of HCMV in a plaque assay using HFF cells; type: functional, cell-based; conditions: Homo sapiens
HFF [22] = assay: as §6; type: functional, cell-based; conditions: Homo sapiens; in short: as §1
HFF [23] = assay: as §8; type: functional; conditions: Homo sapiens
HFF [24] = assay: as §5; type: functional, cell-based; conditions: Homo sapiens
HFF [25] = assay: as §7; type: functional; conditions: Homo sapiens

Row | SMILES | IC90 [1] [nM] | IC50 (HFF [2]) [nM] | IC50 (Human betaherpesvirus 5 [4]) [nM] | IC50 (Human alphaherpesvirus 1) [nM] | IC50 (HFF [5]) [nM] | IC50 (Human betaherpesvirus 5 [6]) [nM] | IC50 [7] [nM] | IC50 (KB) [nM] | IC50 [14] [nM] | also measured
1 | CC(=O)OC1[C@@H](OC(C)=O)CO[C@H]1n1c(Br)nc2cc(Cl)c(Cl)cc21 (stereo partly drawn) | 50 | 220 | 210 | > 100000 | 59000 | 50 | 60000 | – | – | IC50 (HFF [3]): 50 nM
2 | CC(=O)OC1[C@@H](OC(C)=O)CO[C@H]1n1c(Cl)nc2cc(Cl)c(Cl)cc21 (stereo partly drawn) | 100 | 250 | 330 | > 100000 | 41000 | 100 | 45000 | – | – | –
3 | OC[C@H]1O[C@@H](n2c(Br)nc3cc(Cl)c(Cl)cc32)[C@H](O)[C@@H]1O | 200 | 700 | 520 | 130000 | 118000 | 300 | – | > 100000 | – | IC50 (HFF [8]): 1700 nM; IC50 (HFF [9]): 300 nM; IC90 (HFF [10]): 8000 nM; IC50 (HFF [11]): 410 nM; IC50 (HFF [12]): 340 nM; IC50 (HFF [13]): 31000 nM
4 | OC[C@H]1O[C@@H](n2c(Cl)nc3cc(Cl)c(Cl)cc32)[C@H](O)[C@@H]1O | 1300 | 2800 | – | – | – | – | 210000 | – | – | –
5 | O[C@@H]1COC(n2c(Cl)nc3cc(Cl)c(Cl)cc32)[C@@H]1O (stereo partly drawn) | 120 | 240 | 100 | > 100000 | 32000 | 100 | 60000 | – | – | –
6 | CC(C)Nc1nc2cc(Cl)c(Cl)cc2n1C1OC[C@H](O)[C@@H]1O (stereo partly drawn) | – | – | 800 | – | – | 2300 | – | – | 15000 | –
7 | CC(C)Nc1nc2c(Br)c(Cl)c(Cl)cc2n1C1OC[C@@H](O)[C@H]1O (stereo partly drawn) | – | – | 160 | – | – | 1000 | – | – | 13000 | –
8 | O[C@@H]1COC(n2c(Cc3ccccc3S)nc3cc(Cl)c(Cl)cc32)[C@@H]1O (stereo partly drawn) | – | 32000 | > 10000 | 65000 | 32000 | > 10000 | – | 60000 | – | –
9 | CC(C)Nc1nc2cc(Cl)c(Cl)cc2n1C1OC[C@@H](O)[C@H]1O (stereo partly drawn) | 5000 | 7900 | 420 | > 100000 | > 100000 | – | – | > 100000 | 84000 | IC50 (HFF [3]): 1800 nM; IC50 (Human betaherpesvirus 5 [15]): 800 nM; IC90 (HFF [16]): 8500 nM; IC90 (HFF [17]): 6900 nM
10 | O[C@@H]1COC(n2c(NC3CC3)nc3cc(Cl)c(Cl)cc32)[C@@H]1O (stereo partly drawn) | 6800 | 19000 | 260 | > 100000 | > 100000 | 600 | > 100000 | – | 132000 | IC90 (HFF [16]): 5000 nM; IC90 (HFF [17]): 10000 nM
11 | O[C@@H]1C(n2c(NC3CC3)nc3cc(Cl)c(Cl)cc32)OC[C@@H]1O (stereo partly drawn) | – | – | 2000 | – | – | 2300 | – | – | 43000 | –
12 | O[C@@H]1COC(n2c(Br)nc3cc(Cl)c(Cl)cc32)[C@@H]1O (stereo partly drawn) | 60 | 240 | 230 | 50000 | 32000 | 50 | – | 50000 | 47000 | IC50 (HFF [3]): 40 nM; IC50 (HFF [8]): 230 nM; IC50 (HFF [12]): 30 nM; IC50 (HFF [13]): 12000 nM; IC50 (HFF [18]): 30 nM
13 | CC(C)Nc1nc2c(Cl)c(Cl)c(Cl)cc2n1C1OC[C@H](O)[C@@H]1O (stereo partly drawn) | – | – | 150 | – | – | 800 | – | – | – | –
14 | CC(C)Nc1nc2cc(Cl)c(Cl)cc2n1C1O[C@@H](CO)[C@H](O)[C@@H]1O (stereo partly drawn) | 600 | – | 100 | > 100000 | > 100000 | – | 65000 | – | – | IC90 (HFF [16]): 700 nM; IC50 (HFF [19]): 330 nM; IC90 (HFF [17]): 590 nM; IC50 (HFF [20]): > 100000 nM; IC50 (HFF [21]): 450 nM
15 | Nc1nc2c(ncn2COC(CO)CO)c(=O)[nH]1 [GANCICLOVIR] | 1600 | – | 880 | – | > 100000 | – | – | > 100000 | – | IC50 (HFF [22]): 4500 nM; IC50 (Human betaherpesvirus 5 [15]): 2000 nM; IC90 (HFF [23]): 3600 nM; IC90 (HFF [24]): 4100 nM; IC90 (HFF [25]): 3300 nM
